IC50 and Activity data for ten molecules are collected here from ChEMBL document CHEMBL1240495, “Alpha,beta-unsaturated N-acylpyrrole peptidyl derivatives: new proteasome inhibitors” (J Med Chem, 2010).

Data set [1] can be described thus: Inhibition of trypsin-like activity of 20S proteasome beta2 from human LCL cells after 30 mins.
Data set [2] in a line: Inhibition of chymotrypsin-like activity of 20S proteasome in human LCL cells after 12 hrs.
The subject of data set [3] is 20S proteasome beta1 subunit (Homo sapiens). Description: Inhibition of PGPH catalytic activity of 20S proteasome beta1 in human LCL cells after 12 hrs.
Data set [4] concerns 20S proteasome beta5 subunit (Homo sapiens). Description: Inhibition of chymotrypsin-like activity of 20S proteasome beta5 in human LCL cells after 12 hrs by in vivo assay.
Data set [5] has as its system 20S proteasome beta1 subunit (Homo sapiens). Description: Inhibition of PGPH catalytic activity of 20S proteasome beta1 in human LCL cells after 12 hrs by in vivo assay.
A short description of data set [6]: Inhibition of trypsin-like activity of 20S proteasome beta 2 in human LCL cells after 12 hrs by in vivo assay. The method in brief: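 LCLs exposed to inhibitor for 12 h at 37 °C. Proteasomes then partially purified and incubated 30 min at 37 °C in activity buffer with Suc-LLVY-AMC (chymotrypsin-like), Boc-LRR-AMC (trypsin-like) or Z-LLE-AMC (postacidic). Fluorescence read at ex 360/em 465 nm.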

Another data set deals with JIYOYE. Description: Cytotoxicity against human Jijoye cells at 10 uM after 3 days by trypan blue exclusion assay. The conditions noted are these: 72 h. It is filed as cell-based. The method in brief:
(§1)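 LCL and Burkitt's lymphoma JiJoye cells seeded in duplicate at 50 × 10³ cells/mL in medium with 10% FCS. Exposed to 0.1–10 μM compound or medium alone. Viability and proliferation followed for 3 days by Trypan blue exclusion and cell counting.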

The nature of data set [7]: Cytotoxicity against human LCL cells at 10 uM after 3 days by trypan blue exclusion assay. Type of data set: cell-based. The conditions noted are these: 72 h. The method in brief: as §1

Peptide text beside a SMILES is read from it. * marks the point of attachment. Cbz = O=C(OCc1ccccc1)*

Consider `CC(C)C[C@@H](/C=C/C(=O)n1cccc1)NC(=O)[C@H](CC(C)C)NC(=O)[C@H](CC(C)C)NC(=O)CCCCCNC(=O)OCc1ccccc1`, for which the IC50 in data set [1] is > 10 µM; in data set [2], > 10 µM; in data set [3], 0.155 µM.

For the molecule `CC(C)C[C@@H](/C=C/C(=O)n1cccc1)NC(=O)[C@H](CC(C)C)NC(=O)[C@H](CC(C)C)NC(=O)CCCCCCCNC(=O)OCc1ccccc1`, the IC50 in data set [4] is > 10 µM; in data set [1] it was > 10 µM; in data set [5], 0.116 µM; in data set [6], > 10 µM; in data set [2], > 10 µM; in data set [3], 0.062 µM.

In the case of `CC(C)C[C@@H](/C=C/C(=O)n1cccc1)NC(=O)[C@H](CO)NC(=O)[C@@H](NC(=O)CCCCCNC(=O)OCc1ccccc1)C(C)C`, the IC50 in data set [4] is > 10 µM; in data set [1], > 10 µM; in data set [5], 0.147 µM; in data set [6], > 10 µM; in data set [2] it was > 10 µM; in data set [3], 0.097 µM.

Regarding `CC(C)C[C@@H](/C=C/C(=O)n1cccc1)NC(=O)[C@H](CO)NC(=O)[C@@H](NC(=O)CCCCCCCNC(=O)OCc1ccccc1)C(C)C`, the 50% inhibitory concentration (IC50) in data set [4] was > 10 µM; in data set [1], > 10 µM; in data set [5], 0.058 µM; in data set [6], > 10 µM; in data set [2] it was 5.08 µM; in data set [3], 0.036 µM. Besides, the Activity result (in the data set on JIYOYE; in data set [7]) was “Not Active” throughout.

For `CC(C)C[C@@H](/C=C/C(=O)n1cccc1)NC(=O)[C@H](CC(C)C)NC(=O)[C@H](CC(C)C)NC(=O)OCc1ccccc1`, the IC50 is > 10 µM in data set [1], 7.89 µM in data set [2] and 0.091 µM in data set [3].

`Cc1c(O)cccc1C(=O)N[C@@H](CC(C)C)C(=O)N[C@@H](CC(C)C)C(=O)N[C@H](/C=C/C(=O)n1cccc1)CC(C)C`: the IC50 in data set [4] was 5.6 µM; in data set [1] it was > 10 µM; in data set [5], 0.135 µM; in data set [6], > 10 µM; in data set [2], 3.63 µM; in data set [3], 0.065 µM. The Activity result (in the data set with JIYOYE; in data set [7]) was “Not Active” throughout.

With `CC(C)C[C@@H](/C=C/C(=O)n1cccc1)NC(=O)[C@H](CO)NC(=O)[C@@H](NC(=O)OCc1ccccc1)C(C)C`, the IC50 in data set [1] is > 10 µM; in data set [2], > 10 µM; in data set [3], 0.122 µM.

Turning to `Cc1c(O)cccc1C(=O)N[C@H](C(=O)N[C@@H](CO)C(=O)N[C@H](/C=C/C(=O)n1cccc1)CC(C)C)C(C)C`, the IC50 in data set [1] was > 10 µM; in data set [2], > 10 µM; in data set [3] it was 0.178 µM.

The molecule `CC[C@H](C)[C@H](NC(=O)[C@H]([C@@H](C)CC)N(C)C(C)=O)C(=O)N[C@H](C(=O)N[C@@H](CC(C)C)C(=O)[C@@]1(C)CO1)[C@@H](C)O` [EPOXOMYCIN] gave an IC50 in data set [2] of 0.005 µM.

Regarding `CC(C)C[C@@H](C=O)NC(=O)[C@H](CC(C)C)NC(=O)[C@H](CC(C)C)NC(=O)OCc1ccccc1` [MG-132] (Cbz-Leu-Leu-Leu-aldehyde), the IC50 is 1.08 µM in data set [1] and 0.002 µM in data set [2].
